For assay [1], the system named is human eosinophils. Put plainly: Eosinophil chemotaxis in modified Boyden chambers. Conditions: for chemotactic activity (qualitative): eosinophils; for magnitude of the maximum eosinophil response (rank among tetrapeptides): Discussion, Fig. 1. In kind it is cell-based. In short, it runs like this:
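Blood from donors with 26–89% eosinophilia was citrate/dextran-sedimented 30 min at 37°C and centrifuged 100 g for 10 min. Leukocytes were washed three times into HBSS-0.4% ovalbumin-Tris pH 7.4. Stimuli in the lower compartment were separated from cells by a 3-µm filter, incubated 2½–3 h at 37°C. Fixed, stained filters were read blind at background depth (2–8 cells/hpf), 10 hpf from duplicate chambers, as net cells/hpf.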

The subject of assay [2] is human eosinophils. Briefly: Chemotactic deactivation of eosinophils, assessed by response to Val-Gly-Ser-Glu. Format: cell-based. Conditions: for deactivation (qualitative): 10-r' M tetrapeptide, response to valyl-tetrapeptide, Fig. 3. In short, it runs like this:
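Leukocytes from hypereosinophilic donors were dextran-sedimented, washed and resuspended in HBSS with 0.4% ovalbumin and Tris-HCl pH 7.4. Eosinophils were preincubated 2–40 min at 37°C with graded valyl- or alanyl-tetrapeptide, then washed three times. They were then challenged in a Boyden chamber (3-µm filter) with 10^-7 M valyl-tetrapeptide. Residual response is given as % of buffer-treated cells, mean ±1 SD of three experiments.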

Assay [3] has as its system human eosinophils. Put plainly: Cross-deactivation of eosinophils, assessed by response to C5a. The settings on record: 10-12 M tetrapeptide pretreatment; Fig. 4. In kind it is cell-based. In short, it runs like this: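 Eosinophils in HBSS-ovalbumin were pretreated 2–40 min at 37°C with graded valyl- or alanyl-tetrapeptide and washed three times. They were then challenged in a Boyden chamber with C5a at the level derived from 2.5 µg equivalent of C5/ml. C5a came from tryptic digestion of human plasma C5, heated 20 min at 61°C and centrifuged. Results are % of buffer-treated control, mean ±1 SD, three experiments.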

The test system of another assay is neutrophils. Briefly: Neutrophil chemotaxis to valyl-tetrapeptide and its inhibition by tripeptides. In kind it is cell-based, human. The settings on record: for chemotactic response of neutrophils: valyl-tetrapeptide stimulus, neutrophils purified to 98%; for irreversible inhibition of the neutrophil response: response to 10^-7 M valyl-tetrapeptide; for inhibition of the response of neutrophils: tripeptide added to the stimulus, equimolar to valyl-tetrapeptide. In short, it runs like this:
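Neutrophils from normal donors were isolated on Ficoll-Hypaque to 98% purity, washed and resuspended in HBSS-ovalbumin. They were tested in modified Boyden chambers with a 3-µm filter against 10^-7 M valyl-tetrapeptide, with or without NH2- or COOH-terminal tripeptide, for 2½–3 h at 37°C. Migrated cells were counted blind in 10 hpf from duplicate chambers as net neutrophils/hpf.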

Assay [4] concerns human eosinophils. Put plainly: Modulation. In kind it is cell-based. Conditions: for irreversible inhibition of the eosinophil response to 10-7 M valyl-tetrapeptide: neutrophil comparison; for inhibition of response to 10-7 M valyl-tetrapeptide: pretreatment with 10^-7 M tripeptide followed by washing; for inhibition of the valyl-tetrapeptide effect: 10^-7 M tripeptide added with the stimulus. In short, it runs like this: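 Tripeptides or amides were added to the stimulus compartment with 10^-7 M valyl-tetrapeptide or to the cell compartment. Alternatively, eosinophils were preincubated with them 20 min at 37°C and washed three times. Migration in a modified Boyden chamber (3-µm filter, 2½–3 h, 37°C) was counted as net eosinophils/hpf. It is expressed as % of the response of buffer-treated cells.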

Assay [5] has as its system human eosinophils. Briefly: Suppression of the eosinophil chemotactic response to C5a by tripeptides. Format: cell-based. Conditions: for inhibition of response to C5a: pretreatment with 10^-7 M tripeptide followed by washing; for inhibition of the C5a-stimulated response: 10^-7 M tripeptide added with the stimulus. In short, it runs like this:
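NH2-terminal tripeptide was added to the stimulus compartment with C5a in two experiments. In three experiments, eosinophils were pretreated with COOH-terminal tripeptide and washed. The C5a stimulus was a tryptic digest of purified human plasma C5, heat-treated 20 min at 61°C.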

Assay [6] relates to human eosinophils. Format: cell-based. In short, it runs like this: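 Eosinophils were pretreated 20 min at 37°C with deactivating valyl-tetrapeptide or COOH-terminal tripeptide, with Val-Gly-Ser present at graded concentrations. They were then washed three times. Residual chemotactic response to 10^-7 M valyl-tetrapeptide was measured in Boyden chambers. It is expressed as mean % of buffer-exposed control response, from two experiments with different donors.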

We go through eight molecules from article PMC2190483 (The Journal of Experimental Medicine, 1976).

On to Leu- Ser-Glu [Leu-Ser-Glu], for which the “maximum activity as fraction of maximum chemotactic activity of tetrapeptides” value in the assay with human eosinophils [1] (versus maximum obtained with 10^-7 M tetrapeptides, Fig. 2) is on record as “approximately two-thirds”.

As to Val-Gly-Ser-Glu, the control chemotactic response with human eosinophils [1] (10^-7 M stimulus, Table I, donor 2 (37% eosinophilia)) turned out to be 12.3 net eosinophils per hpf; in the assay with human eosinophils [1] (10^-7 M stimulus, Table II, experiment 2, buffer-exposed cells), 11.7 net eos/hpf. Besides, in the assay with human eosinophils [1] (valyl-tetrapeptide stimulus, neutrophil comparison, experiment 2), the “chemotactic response of eosinophils” value is 15.3 eosinophils (eos)/hpf. In addition, the “deactivation (qualitative)” value in the assay with human eosinophils [2] is reported as “substantial deactivation”. Further, the “effect on eosinophil responsiveness to C5a” value in the assay on human eosinophils [3] is listed as “did not decrease”. Besides, the “chemotactic response of neutrophils” value stood at 16.9 neutrophils/hpf in the assay on neutrophils (experiment 1) and 21.4 neutrophils/hpf with neutrophils (experiment 2).

Turning to Gly-Ser-Glu, the “chemotactic activity (qualitative)” value with human eosinophils [1] was “only marginally chemotactic”. For the same molecule, the “effect when mixed with stimulus” value in the assay on human eosinophils [4] (10^-7 M mixed with an equimolar quantity of valyl-tetrapeptide stimulus) is on record as “ineffective”. The “irreversible inhibition of the eosinophil response to 10-7 M valyl-tetrapeptide” value in the assay on human eosinophils [4] (experiment 1) stood at 61%; in the assay with human eosinophils [4] (experiment 2), 74%. For the same molecule, the “inhibition of response to 10-7 M valyl-tetrapeptide” value in the assay with human eosinophils [4] (experiment 2 of three) is on record as 62%; in the assay with human eosinophils [4] (experiment 3 of three), 48%. For the same molecule, the “inhibition of response to C5a” value in the assay with human eosinophils [5] (experiment 1 of three) is given as 71%; in the assay on human eosinophils [5] (experiment 2 of three), 53%; in the assay with human eosinophils [5] (experiment 3 of three), 37%. Moreover, the “irreversible inhibition of the neutrophil response” value in the assay on neutrophils (experiment 1) worked out at 33%; in the assay with neutrophils (experiment 2) it was 28%.

Consider Phe-Gly-Ser-Glu, for which the “magnitude of the maximum eosinophil response (rank among tetrapeptides)” value in the assay with human eosinophils [1] is reported as “greatest maximum response”. In addition, the entries for the “deactivating activity (qualitative)” value in the assay with human eosinophils [2] (at 10^-6 M) and in the assay with human eosinophils [2] (at 10^-7 M) were “comparable to 10-~ M alanyl-tetrapeptide” and “minimally evident”, respectively.

Regarding Leu-Gly-Ser-Glu, in the assay on human eosinophils [1], the “magnitude of the maximum eosinophil response (rank among tetrapeptides)” value was “the least”.

Regarding Ala-Gly-Ser-Glu, the “deactivation (qualitative)” value with human eosinophils [2] is recorded as “substantial deactivation”. Besides, in the assay on human eosinophils [3], the “effect on eosinophil responsiveness to C5a” value is “did not decrease”.

With Val-Gly-Ser, the “chemotactic activity (qualitative)” value in the assay with human eosinophils [1] was “only marginally chemotactic”. In addition, the “inhibition of the valyl-tetrapeptide effect” value in the assay on human eosinophils [4] (experiment 1 of two) was 47%; in the assay with human eosinophils [4] (experiment 2 of two) it was 61%. Moreover, the “inhibition of the eosinophil response” value in the assay with human eosinophils [4] (on the stimulus side with 10^-7 M valyl-tetrapeptide, equimolar concentrations, Discussion, Fig. 5) is listed as 50-60%; in the assay with human eosinophils [4] (tripeptide added to the 10^-7 M tetrapeptide stimulus at approximately an equimolar concentration, Fig. 5, Results), 50%. Also, the “inhibition of the C5a-stimulated response” value is on record as 18% with human eosinophils [5] (experiment 1 of two) and 29% in the assay on human eosinophils [5] (experiment 2 of two). Also, in the assay with human eosinophils [6] (at an equimolar concentration or at a 10-fold excess), the “protection against the COOH-terminal tripeptide” value is recorded as “no protection”. In the assay with human eosinophils [6] (equimolar concentration of tripeptide and deactivating valyl-tetrapeptide), the “protection from deactivation by valyl-tetrapeptide” value is 40-50%. Also, the “protection from deactivation by valyl-tetrapeptide (qualitative)” value in the assay on human eosinophils [6] (tripeptide at 10^-7 M with 10^-8 M valyl-tetrapeptide) was “completely protective”. The “reduction of the neutrophil response to 10-7 M valyl-tetrapeptide” value in the assay with neutrophils (equimolar concentrations, Discussion) is “Approximately 50%”. Besides, the “inhibition of the response of neutrophils” value was 49% in the assay on neutrophils (experiment 1) and 54% in the assay with neutrophils (experiment 2).

B1: C5a: prepared by tryptic digestion of purified C5 prepared from human plasma (protein, UniProt P01031 678-751, looked up)
C5a anaphylatoxin: TLQKKIEEIAAKYKHSVVKKCCYDGACVNNDETCEQRAARISLGPRCIKAFTECCVVASQLRANISHKDMQLGR
modifications: C5a anaphylatoxin
As for B1, the control chemotactic response in the assay with human eosinophils [1] (C5a derived from 2.5 µg equivalent of C5/ml, Fig. 4, donor 2 (43% eosinophilia)) was 16.5 net eos/hpf; with human eosinophils [1] (C5a derived from 2.5 µg equivalent of C5/ml, Fig. 4, donor 3 (59% eosinophilia)) it was 18.8 net eos/hpf.
